Values after ≈ are worked out from the molar mass of the structure shown. Active and inactive are the calls of the source. No cut-off for these calls is given here.
Key:
[1] = system: Staphylococcus epidermidis; test: Antibiofilm activity against methicillin-resistant Staphylococcus epidermidis ATCC 35984 biofilms assessed as biofilm eradication incubated for 24 hrs followed by incubation for 24 hrs in fresh medium by Calgary biofilm device assay; type: functional
In short: (§1)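 Calgary biofilm device. Mid-log culture diluted 1000-fold in TSB with 0.5% glucose; biofilms grown on pegs 24 h at 37 °C. Pegs washed and challenged with twofold compound dilutions for 24 h at 37 °C, then moved to fresh medium for 24 h. MBEC is the lowest concentration leaving wells non-turbid. At least three independent experiments.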

[2] = system: Staphylococcus aureus; test: Induction of iron starvation in methicillin-resistant Staphylococcus aureus BAA-1707 biofilms assessed as upregulation of MW0695 gene expression at 1/10XMBEC incubated for 4 hrs by RT-qPCR analysis; type: functional
In short: (§2)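 MRSA BAA-1707 grown in TSB with 0.5% glucose to OD600 ~0.8–1.0, then biofilms formed 20 h at 37 °C statically in gelatin-coated 24-well plates. Biofilms treated 4 h at 37 °C with compound (1 μM or 1/10 MBEC) or DMSO vehicle. RNA extracted; only RIN ≥7 samples used. One-step SYBR RT-qPCR; ΔCT normalised to ptaA. Three independent experiments.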

[3] = system: Enterococcus faecium; test: Antibiofilm activity against methicillin-resistant vancomycin-resistant Enterococcus faecium ATCC 700221 biofilms assessed as biofilm eradication incubated for 24 hrs followed by incubation for 24 hrs in fresh medium by Calgary biofilm device assay; type: functional; in short: as §1
[4] = system: Enterococcus faecalis; test: Bactericidal activity against […] Enterococcus faecalis OG1RF ATCC 47077 planktonic cells assessed as planktonic eradication incubated for 24 hrs followed by incubation for overnight in fresh medium by Calgary biofilm device assay; type: functional
In short: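 Calgary biofilm device in BHI. Biofilms grown 24 h at 37 °C and challenged 24 h with twofold compound dilutions. Challenge medium subcultured 1:10 into fresh BHI overnight at 37 °C. MBC is the concentration with no turbidity. At least three independent experiments.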

[5] = system: Staphylococcus aureus; test: Induction of iron starvation in methicillin-resistant Staphylococcus aureus BAA-1707 biofilms assessed as upregulation of sbnC gene expression at 1/10XMBEC incubated for 4 hrs by RT-qPCR analysis; type: functional; in short: as §2
[6] = system: Enterococcus faecalis; test: Antibacterial activity against Enterococcus faecalis OG1RF ATCC 47077 assessed as bacterial growth inhibition incubated for 16 hrs by broth microdilution susceptibility test; type: functional
[7] = system: Staphylococcus aureus; test: Induction of iron starvation in methicillin-resistant Staphylococcus aureus BAA-1707 biofilms assessed as upregulation of isdB gene expression at 1/10XMBEC incubated for 4 hrs by RT-qPCR analysis; type: functional; in short: as §2
[8] = system: Staphylococcus aureus; test: Induction of iron starvation in methicillin-resistant Staphylococcus aureus BAA-1707 biofilms assessed as upregulation of sbnC gene expression at 1 uM incubated for 4 hrs by RT-qPCR analysis; type: functional; in short: as §2
[9] = system: Staphylococcus aureus; test: Antibacterial activity against methicillin-resistant Staphylococcus aureus BAA-1707 assessed as bacterial growth inhibition incubated for 16 hrs by broth microdilution susceptibility test; type: functional
In short: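 CLSI broth microdilution with 11 twofold dilutions (0.05–50 μM). About 10^5 cells per well from a log-phase culture. DMSO vehicle up to 0.5% v/v. At least three independent experiments.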

[10] = Binding affinity to Fe2+ assessed as compound-Fe2+ complex formation by UV-vis spectroscopy
[11] = system: Staphylococcus aureus; test: Induction of iron starvation in methicillin-resistant Staphylococcus aureus BAA-1707 biofilms assessed as upregulation of MW0695 gene expression at 1 uM incubated for 4 hrs by RT-qPCR analysis; type: functional; in short: as §2
[12] = system: Enterococcus faecalis; test: Antibiofilm activity against Enterococcus faecalis OG1RF ATCC 47077 biofilms assessed as biofilm eradication incubated for 24 hrs followed by incubation for 24 hrs in fresh medium by Calgary biofilm device assay; type: functional
In short: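 Calgary biofilm device. Biofilms grown 24 h at 37 °C in BHI from mid-log culture diluted 1000-fold. Pegs washed and then challenged 24 h with twofold serial dilutions. Pegs moved to fresh BHI for 24 h recovery. MBEC = lowest concentration leaving no turbidity; at least three independent experiments.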

[13] = system: Staphylococcus aureus; test: Antibiofilm activity against methicillin-resistant Staphylococcus aureus BAA-44 biofilms assessed as biofilm eradication incubated for 24 hrs followed by incubation for 24 hrs in fresh medium by Calgary biofilm device assay; type: functional; in short: as §1
[14] = system: Staphylococcus aureus; test: Induction of iron starvation in methicillin-resistant Staphylococcus aureus BAA-1707 biofilms assessed as upregulation of sfaA gene expression at 1 uM incubated for 4 hrs by RT-qPCR analysis; type: functional; in short: as §2
[15] = system: Erythrocyte; test: Hemolytic activity against human RBC at 200 uM measured after 1 hr; type: toxicity, cell-based
In short: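 2% hRBCs exposed to compound at 200 μM final, added from DMSO stock, for 1 h at 37 °C. Supernatant OD read at 405 nm. Hemolysis normalized between DMSO (0%) and Triton X (100%); three independent experiments.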

[16] = system: HeLa; test: Cytotoxicity against human HeLa cells assessed as reduction in cell viability incubated for 24 hrs by LDH release assay; type: toxicity, cell-based
In short: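 HeLa cells in DMEM with 10% FBS, treated at 70–80% confluence with 25, 50 and 100 μM for 24 h. LDH in supernatant measured by 30 min reaction at room temperature, then stop solution and absorbance at 490 nm. Controls: 2% Triton X-100 (maximum), medium only, DMSO vehicle. Three independent experiments.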

[17] = system: Staphylococcus epidermidis; test: Bactericidal activity against methicillin-resistant Staphylococcus epidermidis ATCC 35984 planktonic cells assessed as planktonic eradication incubated for 24 hrs followed by incubation for overnight in fresh medium by Calgary biofilm device assay; type: functional
In short: (§3)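 Calgary biofilm device. Biofilms grown 24 h at 37 °C in TSB with 0.5% glucose, then challenged 24 h with twofold compound dilutions. 20 μL of challenge medium transferred into fresh TSB with 0.5% glucose and incubated overnight at 37 °C. MBC is the concentration with no visible turbidity. At least three independent experiments.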

[18] = system: Staphylococcus aureus; test: Bactericidal activity against methicillin-resistant Staphylococcus aureus BAA-1707 planktonic cells assessed as planktonic eradication incubated for 24 hrs followed by incubation for overnight in fresh medium by Calgary biofilm device assay; type: functional; in short: as §3
[19] = system: J774; test: Cytotoxicity against mouse J774 cells assessed as reduction in cell viability […] by Alamar blue assay; type: toxicity, cell-based
[20] = system: Mycobacterium tuberculosis; test: Antibacterial activity against Mycobacterium tuberculosis H37Ra ATCC 25177 assessed as bacterial growth inhibition incubated for 7 days by absorbance based analysis; type: functional; settings: H37Ra ATCC 25177, 168 h, time 7 day
In short: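 H37Ra grown 2 weeks in Middlebrook 7H9, then diluted to OD600 0.01. Compounds added in twofold dilutions, final 0.024–50 μM, with 0.5% DMSO and streptomycin as positive control. Incubated 7 days at 37 °C. MIC is the lowest concentration with no growth, with OD600 recorded. At least three independent experiments.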

[21] = system: Enterococcus faecium; test: Bactericidal activity against methicillin-resistant vancomycin-resistant Enterococcus faecium ATCC 700221 planktonic cells assessed as planktonic eradication incubated for 24 hrs followed by incubation for overnight in fresh medium by Calgary biofilm device assay; type: functional; in short: as §3
[22] = system: Mycobacterium tuberculosis; test: Antibacterial activity against Mycobacterium tuberculosis CDC1551 assessed as bacterial growth inhibition incubated for 5 days by luminescence based analysis; type: functional; settings: CDC1551, 120 h, time 5 day
In short: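 Bioluminescent Mtb-lux CDC1551 reporter grown in Middlebrook 7H9 with 0.05% Tween 80, 10% OADC and kanamycin to OD600 0.4–0.8, then diluted to OD600 0.02. Added to twofold drug dilutions (0.003–200 μM). Incubated 5 days at 37 °C, 5% CO2. Luminescence read against 1% DMSO and 10 μM rifampicin controls to give % growth inhibition. MIC taken from a modified Gompertz fit.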

[23] = system: HepG2; test: Cytotoxicity against human HepG2 cells assessed as reduction in cell viability […] by Alamar blue assay; type: toxicity, cell-based
[24] = system: Staphylococcus aureus; test: Induction of iron starvation in methicillin-resistant Staphylococcus aureus BAA-1707 biofilms assessed as upregulation of isdB gene expression at 1 uM incubated for 4 hrs by RT-qPCR analysis; type: functional; in short: as §2
[25] = system: Staphylococcus aureus; test: Induction of iron starvation in methicillin-resistant Staphylococcus aureus BAA-1707 biofilms assessed as upregulation of sfaA gene expression at 1/10XMBEC incubated for 4 hrs by RT-qPCR analysis; type: functional; in short: as §2

SMILES: Oc1c(Br)c(Cl)c(Br)c2nc3ccccc3nc12
- MBEC [1]: 25 µM
- Activity [2]: Active
- MBEC [3]: 2.35 µM
- MBC [4]: 75 µM (≈ 29.1 µg/mL)
- Activity [5]: Active
- MIC [6]: 3.13 µM (≈ 1.22 µg/mL)
- Activity [7]: Active
- Activity [8]: Active
- MIC [9]: 0.15 µM (≈ 0.0583 µg/mL)
- Activity [10]: Active
- Activity [11]: Active
- MBEC [12]: >200 µM
- MBEC [13]: 75 µM
- Activity [14]: Active
- Activity [15]: <= 1%
- IC50 [16]: > 100 µM
- MBC [17]: 12.5 µM (≈ 4.86 µg/mL)
- MBC [18]: 50 µM (≈ 19.4 µg/mL)
- IC50 [19]: > 200 µM
- MIC [20]: 6.25 µM (≈ 2.43 µg/mL)
- MBC [21]: 4.69 µM (≈ 1.82 µg/mL)
- MIC [22]: 4.37 µM (≈ 1.7 µg/mL)
- IC50 [23]: > 200 µM
- Activity [24]: Active
- Activity [25]: Active

SMILES: CN[C@H](CC(C)C)C(=O)N[C@H]1C(=O)N[C@@H](CC(N)=O)C(=O)N[C@H]2C(=O)N[C@H]3C(=O)N[C@H](C(=O)N[C@H](C(=O)O)c4cc(O)cc(O)c4-c4cc3ccc4O)[C@H](O)c3ccc(c(Cl)c3)Oc3cc2cc(c3O[C@@H]2O[C@H](CO)[C@@H](O)[C@H](O)[C@H]2O[C@H]2C[C@](C)(N)[C@H](O)[C@H](C)O2)Oc2ccc(cc2Cl)[C@H]1O [VANCOMYCIN]
- MBEC [1]: >2000 µM
- MBEC [3]: >2000 µM
- MBC [4]: 11.7 µM (≈ 17 µg/mL)
- MBEC [12]: >2000 µM
- MBEC [13]: >2000 µM
- MBC [17]: 2 µM (≈ 2.9 µg/mL)
- MBC [21]: 750 µM (≈ 1090 µg/mL)

From ChEMBL document CHEMBL5154634, “A Modular Synthetic Route Involving N-Aryl-2-nitrosoaniline Intermediates Leads to a New Series of 3-Substituted Halogenated Phenazine Antibacterial Agents” (J Med Chem, 2021)
